Results taken from article PMC5484360 (Journal of Applied Toxicology, 2017).
Read-outs that look alike come from different tables or passages of the source.

Experiments:
[1] = type: in vitro ADME, human; settings: Protocol 2B; for Jss (steady state flux through the SC) / kp (permeation coefficient) / Mass balance / tlag (lag time): human SC; for Mass balance: 22 h; for tlag (lag time): from non-linear regression of cumulative amount penetrated vs. time
Outline: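 Isolated SC on 0.22 μm SuPor membrane, thickness by digital micrometer; flow-through cells at 32°C, stirred, receptor DPBS+ at 25 μl/min, equilibrated ≥30 min before dosing; 22 h occluded incubation; donor sampled pre/post; SC dissolved in 1M NaOH, radioactivity counted with washes for mass balance. Jss from earliest linear slope, membrane-corrected; kp = Jss/C; KSC/v·HSC and DSC/HSC² by non-linear Fick's-second-law fit of cumulative absorbed vs time.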

[2] = type: in vitro ADME; settings: Protocol 1, pig skin, 30 min exposure, infinite dose, mean (%CV)
Outline: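 Pig skin was shaved, trimmed to 2–3 mm and defatted, then mounted as 32 mm discs in Franz cells over 9 g l–1 NaCl and equilibrated 1 h at 32°C with stirring. Infinite dose (350 μl cm–2), 30 min exposure, excess removed, then 15 weighed tape strips over 18 mm, extracted with methanol. HSC came from TEWL; depth profiles were fitted to Fick's 2nd-law solution for KSC/v and DSC/HSC².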

[3] = type: in vitro ADME, human
[4] = human skin, Equation (10) non-linear regression, mean (%CV)
[5] = Protocol 1, human skin, 30 min exposure, infinite dose, mean (%CV)

| Jss (steady state flux through the SC) [1] [ng/cm^2] | kp (permeation coefficient) [1] [×10⁻⁶ cm/s] | Mass balance [1] [%] | tlag (lag time) [1] [h] | DSC/HSC ^2 [1, 4] | KSC/v [1, 4] | DSC/HSC ^2 [2] | KSC/v [2] | KSC/v ([2]; listed as 7‐EC) | DSC/HSC ^2 [3, 5] | KSC/v [3, 5] | KSC/v ([3]; Protocol 1, human skin, 30 min exposure, infinite dose, mean (%CV), listed as 7‐EC) | KSC/v ([3]; Protocol 1, single human donor in duplicate, 30 min exposure) | KSC/v ([3]; Protocol 1, single human donor in duplicate, 90 min exposure) | KSC/v ([2]; listed as caffeine) | KSC/v ([3]; Protocol 1, human skin, 30 min exposure, infinite dose, mean (%CV), listed as caffeine) | SMILES |
| --- | --- | --- | --- | --- | --- | --- | --- | --- | --- | --- | --- | --- | --- | --- | --- | --- |
| 225 | 0.095 ± 0.188 | 97.3 ± 1.4 | 0.001 ± 0.004 | 0.078 (26%) h^‐1 | 0.019 (34%) | 0.10 (44%) h^‐1 | 89.5 (4.6%) | 89.5 | 0.030 (55%) h^‐1 | 39.5 (19%) | 39.5 | 34.5 ± 6.4 | 46.0 ± 1.4 | – | – | CCOc1ccc2ccc(=O)oc2c1 [7‐Ethoxycoumarin] |
| 1261429 | 0.154 ± 0.111 | 99.7 ± 1.3 | 1.82 ± 1.02 | – | 2.63 (70%) | – | 1.27 (31%) | – | – | 2.68 (20%) | – | – | – | 1.27 | 2.68 | Cn1c(=O)c2c(ncn2C)n(C)c1=O [Caffeine] |
| 2699031 | 0.233 ± 0.133 | 99.2 ± 2.5 | 2.13 ± 0.16 | – | – | – | – | – | – | – | – | – | – | – | – | Oc1cccc(O)c1 [Resorcinol] |
